According to ChEMBL document CHEMBL1137665, “Antistaphylococcal activity of CG400549, a new experimental FabI inhibitor, compared with that of other agents” (2007):
≈ marks a conversion by molar mass, not a printed value.

Assays:
Staphylococcus aureus [1] = experiment: Antimicrobial activity against vancomycin-intermediate Staphylococcus aureus 504 after 50 passages by multi-step resistance selection technique; format: functional
How it was run: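 Multistep selection: S. aureus strains (MSSA and MRSA, including VISA and VRSA) were passaged serially once daily in subinhibitory concentrations of each antimicrobial. Mutant and parent identities were confirmed by pulsed-field gel electrophoresis at the end of the study. Mutant MIC stability was checked after 10 daily subcultures on antibiotic-free media.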

Staphylococcus aureus [2] = experiment: Antimicrobial activity against methicillin-susceptible Staphylococcus aureus 543 after 14 passages by multi-step resistance selection technique; format: functional
How it was run: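 Multistep selection by daily serial passage of each strain in subinhibitory drug concentrations for the stated number of passages. Mutant MIC was then determined. Identity of mutants and parents was confirmed by pulsed-field gel electrophoresis.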

SMILES: CCCCCCCCCC(=O)N[C@@H](Cc1c[nH]c2ccccc12)C(=O)N[C@H](CC(N)=O)C(=O)N[C@@H](CC(=O)O)C(=O)N[C@@H]1C(=O)NCC(=O)N[C@@H](CCCN)C(=O)N[C@@H](CC(=O)O)C(=O)N[C@H](C)C(=O)N[C@@H](CC(=O)O)C(=O)NCC(=O)N[C@H](CO)C(=O)N[C@@H]([C@H](C)CC(=O)O)C(=O)N[C@@H](CC(=O)c2ccccc2N)C(=O)O[C@@H]1C
- MIC (Staphylococcus aureus [1]): 16 mg/L (≈ 9.87 µM)

SMILES: Cc1c(N)cccc1Cn1ccc(OCCc2cccs2)cc1=O [CG-400549]
- MIC (Staphylococcus aureus [2]): 8 mg/L (≈ 23.5 µM)
